# Measured values: ChEMBL document CHEMBL1765011, “Synthesis and c-Met kinase inhibition of 3,5-disubstituted and 3,5,7-trisubstituted quinolines: identification of 3-(4-acetylpiperazin-1-yl)-5-(3-nitrobenzylamino)-7- (trifluoromethyl)quinoline as a novel anticancer agent” (J Med Chem, 2011)
# pIC50: −log10 of the molar value.
# Tests used:
# [1] = biological target: T1, Hepatocyte growth factor receptor (Homo sapiens, UniProt P08581); experiment: Inhibition of purified recombinant c-Met at 10 uM after 60 mins by ELISA
# T1 sequence (P08581 whole entry): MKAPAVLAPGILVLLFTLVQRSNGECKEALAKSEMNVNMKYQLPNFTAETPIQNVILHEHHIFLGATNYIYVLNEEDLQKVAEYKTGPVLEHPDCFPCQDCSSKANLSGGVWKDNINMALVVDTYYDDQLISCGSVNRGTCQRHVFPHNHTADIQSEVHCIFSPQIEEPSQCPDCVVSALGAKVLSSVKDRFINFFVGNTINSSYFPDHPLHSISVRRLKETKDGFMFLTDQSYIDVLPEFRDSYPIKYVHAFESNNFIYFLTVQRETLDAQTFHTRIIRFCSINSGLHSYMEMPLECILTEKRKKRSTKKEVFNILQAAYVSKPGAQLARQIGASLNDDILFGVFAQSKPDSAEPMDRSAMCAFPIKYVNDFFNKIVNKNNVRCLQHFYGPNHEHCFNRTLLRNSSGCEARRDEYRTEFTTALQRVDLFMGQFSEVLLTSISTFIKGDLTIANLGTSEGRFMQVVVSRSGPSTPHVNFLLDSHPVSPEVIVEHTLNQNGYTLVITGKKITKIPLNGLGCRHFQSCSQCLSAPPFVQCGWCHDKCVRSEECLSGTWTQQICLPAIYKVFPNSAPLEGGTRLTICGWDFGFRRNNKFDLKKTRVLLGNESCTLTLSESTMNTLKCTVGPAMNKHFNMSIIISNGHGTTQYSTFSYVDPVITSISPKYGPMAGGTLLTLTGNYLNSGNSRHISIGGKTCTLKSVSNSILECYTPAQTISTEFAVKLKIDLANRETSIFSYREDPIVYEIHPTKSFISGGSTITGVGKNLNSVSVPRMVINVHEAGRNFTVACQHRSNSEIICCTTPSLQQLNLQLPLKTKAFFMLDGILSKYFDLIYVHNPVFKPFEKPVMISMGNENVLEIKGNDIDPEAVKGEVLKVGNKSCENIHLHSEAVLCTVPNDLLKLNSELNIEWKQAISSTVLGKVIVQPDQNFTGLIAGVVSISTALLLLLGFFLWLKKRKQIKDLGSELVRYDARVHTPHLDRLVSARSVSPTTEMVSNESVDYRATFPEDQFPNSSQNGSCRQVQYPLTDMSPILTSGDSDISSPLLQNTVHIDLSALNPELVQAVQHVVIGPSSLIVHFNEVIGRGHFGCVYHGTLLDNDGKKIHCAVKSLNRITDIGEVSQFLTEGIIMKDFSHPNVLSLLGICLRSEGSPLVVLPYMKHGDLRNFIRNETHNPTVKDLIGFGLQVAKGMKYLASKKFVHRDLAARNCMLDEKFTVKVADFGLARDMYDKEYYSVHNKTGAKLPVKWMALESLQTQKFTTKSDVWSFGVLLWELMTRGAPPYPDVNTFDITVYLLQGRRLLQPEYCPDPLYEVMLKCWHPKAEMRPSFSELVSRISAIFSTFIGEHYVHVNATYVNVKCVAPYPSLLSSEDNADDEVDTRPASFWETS
# [2] = biological target: T1, Hepatocyte growth factor receptor; experiment: Inhibition of purified recombinant c-Met after 60 mins by ELISA
# [3] = tested on: NIH3T3; experiment: Antiproliferative activity against mouse NIH/3T3 cells after 72 hrs; format: functional, cell-based; conditions: NIH3T3, 72 h
# Summary of the method: (§1)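 Cells were seeded and exposed next day to a range of compound concentrations for 72 h. Proliferation was read by sulforhodamine B or MTT assay, and IC50 derived.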
# [4] = tested on: NCI-H441; experiment: Antiproliferative activity against human NCI-H441 cells after 72 hrs; conditions: NCI-H441, 72 h
# [5] = tested on: BaF3; experiment: Antiproliferative activity against mouse BAF3 cells expressing TPR-Met after 72 hrs in absence of IL-3; format: functional, cell-based; conditions: BaF3, 72 h; summary of the method: as §1
# [6] = tested on: MKN-45; experiment: Antiproliferative activity against human MKN45 cells after 72 hrs; conditions: MKN-45, 72 h
# [7] = tested on: NCI-H1993; experiment: Antiproliferative activity against human NCI-H1993 cells after 72 hrs; conditions: NCI-H1993, 72 h
# [8] = tested on: MDA-MB-231; experiment: Antiproliferative activity against human MDA-MB-231 cells after 72 hrs; conditions: MDA-MB-231, 72 h
# [9] = tested on: BaF3; experiment: Antiproliferative activity against mouse BAF3 cells expressing TPR-Met after 72 hrs in presence of IL-3; format: functional, cell-based; conditions: BaF3, 72 h; summary of the method: as §1
# [10] = tested on: NIH3T3; experiment: Antiproliferative activity against mouse NIH/3T3 cells expressing TPR-Met after 72 hrs; format: functional, cell-based; conditions: NIH3T3, 72 h; summary of the method: as §1
# [11] = tested on: MCF7; experiment: Antiproliferative activity against human MCF7 cells after 72 hrs; conditions: MCF7, 72 h
# [12] = tested on: SNU-5; experiment: Antiproliferative activity against human SNU5 cells after 72 hrs; conditions: SNU-5, 72 h
# [13] = tested on: BXPC-3; experiment: Antiproliferative activity against human BxPC3 cells after 72 hrs; conditions: BXPC-3, 72 h
# [14] = tested on: SNU1; experiment: Antiproliferative activity against human SNU1 cells after 72 hrs; conditions: SNU1, 72 h
# [15] = Cmax in mouse at 20 mg/kg, po; format: ADME, organism-based; parameters: dose 20 mg/kg, route oral; conditions: in vivo
# Summary of the method: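 Oral 20 mg/kg single dose to mice, vehicle DMSO/Tween 80/normal saline. Cmax was read from the plasma concentration-time profile. Average of three runs.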
# [16] = biological target: Hepatocyte growth factor receptor (Mus musculus) (UniProt P16056); experiment: Inhibition of TPR-MET autophosphorylation in mouse BaF3 cells after 4 hrs by Western blotting; format: cell-based
# Sequence of Hepatocyte growth factor receptor (Mus musculus) (P16056 whole entry): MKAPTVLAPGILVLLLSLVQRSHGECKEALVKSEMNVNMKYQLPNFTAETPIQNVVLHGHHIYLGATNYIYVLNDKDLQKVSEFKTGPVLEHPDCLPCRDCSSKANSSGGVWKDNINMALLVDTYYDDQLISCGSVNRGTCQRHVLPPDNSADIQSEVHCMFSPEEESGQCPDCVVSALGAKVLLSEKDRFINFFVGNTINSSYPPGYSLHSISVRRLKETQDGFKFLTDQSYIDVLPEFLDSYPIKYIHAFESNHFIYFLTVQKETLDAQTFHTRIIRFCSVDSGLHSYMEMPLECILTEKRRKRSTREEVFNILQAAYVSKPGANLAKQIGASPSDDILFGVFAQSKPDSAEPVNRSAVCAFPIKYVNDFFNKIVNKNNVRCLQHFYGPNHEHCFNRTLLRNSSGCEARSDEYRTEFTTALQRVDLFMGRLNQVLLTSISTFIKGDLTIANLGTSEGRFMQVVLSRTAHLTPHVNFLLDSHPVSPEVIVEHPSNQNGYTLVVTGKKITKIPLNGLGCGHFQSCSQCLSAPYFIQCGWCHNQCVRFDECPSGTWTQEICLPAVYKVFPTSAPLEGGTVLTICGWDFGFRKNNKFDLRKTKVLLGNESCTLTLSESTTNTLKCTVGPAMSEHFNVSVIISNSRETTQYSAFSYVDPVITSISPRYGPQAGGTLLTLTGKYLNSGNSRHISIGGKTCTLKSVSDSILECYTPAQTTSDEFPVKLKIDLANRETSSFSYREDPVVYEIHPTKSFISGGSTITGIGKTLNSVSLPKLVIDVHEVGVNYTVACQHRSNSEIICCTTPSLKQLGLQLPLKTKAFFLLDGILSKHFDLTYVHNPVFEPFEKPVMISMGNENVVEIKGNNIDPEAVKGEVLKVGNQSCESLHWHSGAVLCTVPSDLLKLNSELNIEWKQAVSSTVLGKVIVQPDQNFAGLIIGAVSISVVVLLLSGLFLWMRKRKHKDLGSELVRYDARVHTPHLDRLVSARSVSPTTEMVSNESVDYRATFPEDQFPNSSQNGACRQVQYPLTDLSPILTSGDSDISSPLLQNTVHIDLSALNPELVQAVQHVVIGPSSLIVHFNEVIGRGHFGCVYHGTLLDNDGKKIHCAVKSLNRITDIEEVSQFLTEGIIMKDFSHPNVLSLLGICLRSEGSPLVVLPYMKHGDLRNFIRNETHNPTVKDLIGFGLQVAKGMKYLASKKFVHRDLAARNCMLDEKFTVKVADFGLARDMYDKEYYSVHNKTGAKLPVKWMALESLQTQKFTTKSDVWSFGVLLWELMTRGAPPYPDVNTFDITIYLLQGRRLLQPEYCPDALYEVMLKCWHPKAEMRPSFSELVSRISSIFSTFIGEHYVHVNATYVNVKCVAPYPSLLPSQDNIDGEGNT
# Summary of the method: (§2)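 Exponentially growing cells were treated with compound for 4 h at 37 °C and lysed in SDS sample buffer. Lysates were run on 10% SDS-PAGE and blotted to nitrocellulose. Blots were probed for phospho-c-Met and total c-Met, with GAPDH as loading control, and detected by ECL.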
# [17] = Volume of distribution at steady state in mouse at 2.5 mg/kg, iv; format: ADME, organism-based; parameters: dose 2.5 mg/kg, route intravenous; conditions: in vivo, read-out: Vdss
# [18] = Tmax in mouse at 20 mg/kg, po; format: ADME, organism-based; parameters: dose 20 mg/kg, route oral; conditions: in vivo
# [19] = Half life in mouse at 2.5 mg/kg, iv; format: ADME, organism-based; parameters: dose 2.5 mg/kg, route intravenous; conditions: in vivo
# Summary of the method: (§3)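 Single iv dose to mice in DMSO/Tween 80/normal saline vehicle, reduced to 2.5 mg/kg because of poor solubility. Clearance and half-life were taken from plasma concentration-time data. Average of three runs.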
# [20] = Oral bioavailability in mouse at 20 mg/kg; format: ADME, organism-based; conditions: in vivo
# [21] = biological target: Hepatocyte growth factor receptor (Mus musculus) (UniProt P16056); experiment: Inhibition of TPR-MET autophosphorylation in mouse NIH3T3 cells after 4 hrs by Western blotting; format: cell-based; summary of the method: as §2
# [22] = Clearance in mouse at 2.5 mg/kg, iv; format: ADME, organism-based; parameters: dose 2.5 mg/kg, route intravenous; conditions: in vivo; summary of the method: as §3
# [23] = AUC (0 to infinity) in mouse at 20 mg/kg, po; format: ADME, organism-based; parameters: dose 20 mg/kg, route oral, time infinity; conditions: plasma
# Summary of the method: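 Mice dosed orally at 20 mg/kg in DMSO/Tween 80/normal saline vehicle; plasma concentration-time profile used to derive AUC0-∞. Values are the average of three runs.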
# [24] = Volume of distribution at steady state in mouse at 10 mg/kg, iv; format: ADME, organism-based; parameters: dose 10 mg/kg, route intravenous; conditions: in vivo, read-out: Vdss
# [25] = Half life in mouse at 10 mg/kg, iv; format: ADME, organism-based; parameters: dose 10 mg/kg, route intravenous; conditions: in vivo
# Summary of the method: (§4)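 Single iv dose of 10 mg/kg to mice, vehicle DMSO/Tween 80/normal saline. Clearance and half-life were derived from plasma concentration-time data. Average of three runs.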
# [26] = Clearance in mouse at 10 mg/kg, iv; format: ADME, organism-based; parameters: dose 10 mg/kg, route intravenous; conditions: in vivo; summary of the method: as §4
structure (smiles),measurement,setting,value
CN1CCN(c2cnc3cccc(OC(=O)c4cccc([N+](=O)[O-])c4)c3c2)CC1,inhibition,[1],7.3%
CN1CCN(c2cnc3cc(C(F)(F)F)cc(OCc4cccc([N+](=O)[O-])c4)c3c2)CC1,pIC50,[2],8.57
CCN1CCN(c2cnc3cc(C(F)(F)F)cc(NCc4cccc(C#N)c4)c3c2)CC1,pIC50,[2],8.25
Cc1[nH]c(/C=C2\C(=O)Nc3ccc(S(=O)(=O)N(C)c4cccc(Cl)c4)cc32)c(C)c1C(=O)N1CCN(C)CC1,pIC50,[3],≤ 4.30
same,pIC50,[4],4.89
same,pIC50,[5],6.28
same,pIC50,[6],5.89
same,pIC50,[2],7.85
same,pIC50,[7],5.14
same,pIC50,[8],4.96
same,pIC50,[9],5.19
same,pIC50,[10],5.19
same,pIC50,[11],5.21
same,pIC50,[12],6.10
same,pIC50,[13],4.80
same,pIC50,[14],5.15
CN1CCN(c2cnc3cc(NCc4cccc([N+](=O)[O-])c4)cc(C(F)(F)F)c3c2)CC1,inhibition,[1],8.9%
CN1CCN(c2cnc3cccc(OS(=O)(=O)c4cccc([N+](=O)[O-])c4)c3c2)CC1,pIC50,[2],5.92
CS(=O)(=O)N1CCN(c2cnc3cc(C(F)(F)F)cc(NCc4cccc([N+](=O)[O-])c4)c3c2)CC1,pIC50,[3],≤ 4.30
same,Cmax,[15],59.3 ng/mL
same,pIC50,[5],5.06
same,inhibition,[16],Dose-dependent effect
same,Vd,[17],1.72 L/kg
same,pIC50,[2],9.09
same,Tmax,[18],1.33 h
same,half-life,[19],0.97 h
same,bioavailability,[20],3.7%
same,inhibition,[21],Dose-dependent effect
same,clearance,[22],43.3 mL/min/kg
same,pIC50,[9],≤ 4.30
same,pIC50,[10],5.66
same,AUC(0-inf),[23],366 ng·h/mL
O=[N+]([O-])c1cccc(CNc2cc(C(F)(F)F)cc3ncc(N4CCNCC4)cc23)c1,pIC50,[2],8.66
CN1CCN(c2cnc3cccc(-c4cccs4)c3c2)CC1,pIC50,[2],4.84
CN1CCN(c2cnc3cccc(-c4ccc(F)cc4)c3c2)CC1,inhibition,[1],29.9%
CN1CCN(c2cnc3cccc(OCc4cccc(F)c4)c3c2)CC1,inhibition,[1],25.8%
CC(=O)N1CCN(c2cnc3cccc(NCc4cccc([N+](=O)[O-])c4)c3c2)CC1,pIC50,[2],6.96
CN1CCN(c2cnc3cccc(NC(=O)Nc4cccc([N+](=O)[O-])c4)c3c2)CC1,inhibition,[1],25.2%
CC(=O)N1CCN(c2cnc3cccc(NS(=O)(=O)c4cccc([N+](=O)[O-])c4)c3c2)CC1,pIC50,[2],5.59
CN1CCN(c2cnc3cc(C(F)(F)F)cc(NS(=O)(=O)c4cccc([N+](=O)[O-])c4)c3c2)CC1,pIC50,[2],7.00
CN1CCN(c2cnc3cccc(-c4cccc([N+](=O)[O-])c4)c3c2)CC1,pIC50,[2],5.64
CC(C)(C)OC(=O)N1CCN(c2cnc3cc(C(F)(F)F)cc(NCc4cccc([N+](=O)[O-])c4)c3c2)CC1,pIC50,[2],7.97
CCN1CCN(c2cnc3cc(C(F)(F)F)cc(NCc4cccc(O)c4)c3c2)CC1,pIC50,[2],6.64
CN1CCN(c2cnc3cccc(-c4ccco4)c3c2)CC1,pIC50,[2],4.90
O=[N+]([O-])c1cccc(CNc2cc(C(F)(F)F)cc3ncc(N4CCCCC4)cc23)c1,pIC50,[2],8.47
CN1CCN(c2cnc3cccc(-c4ccc5ccccc5c4)c3c2)CC1,pIC50,[2],5.24
CC(=O)N1CCN(c2cnc3cccc(NC(=S)Nc4cccc([N+](=O)[O-])c4)c3c2)CC1,inhibition,[1],13.9%
CCN1CCN(c2cnc3cc(C(F)(F)F)cc(NCc4ccc(F)cc4)c3c2)CC1,pIC50,[2],5.00
CN1CCN(c2cnc3cccc(-c4cccc(O)c4)c3c2)CC1,inhibition,[1],30.7%
CCN1CCN(c2cnc3cc(NCc4cccc([N+](=O)[O-])c4)cc(C(F)(F)F)c3c2)CC1,inhibition,[1],46.6%
CN1CCN(c2cnc3cccc(OCc4cccc(C#N)c4)c3c2)CC1,pIC50,[2],4.91
CCOC(=O)CN1CCN(c2cnc3cc(C(F)(F)F)cc(NCc4cccc([N+](=O)[O-])c4)c3c2)CC1,pIC50,[3],≤ 4.30
same,Cmax,[15],279 ng/mL
same,pIC50,[5],5.85
same,inhibition,[16],Dose-dependent effect
same,Vd,[24],1.36 L/kg
same,pIC50,[2],9.11
same,Tmax,[18],0.5 h
same,half-life,[25],1.13 h
same,bioavailability,[20],8.2%
same,inhibition,[21],Dose-dependent effect
same,clearance,[26],40.5 mL/min/kg
same,pIC50,[9],4.85
same,pIC50,[10],5.23
same,AUC(0-inf),[23],700 ng·h/mL
O=C(O)CN1CCN(c2cnc3cc(C(F)(F)F)cc(NCc4cccc([N+](=O)[O-])c4)c3c2)CC1,pIC50,[2],8.36
CN1CCN(c2cnc3cccc(NC(=O)c4cccn(-c5ccc(F)cc5)c4=O)c3c2)CC1,pIC50,[2],5.28
CN1CCN(c2cnc3cc(C(F)(F)F)cc(NCc4cccnc4)c3c2)CC1,pIC50,[2],6.80
COC(=O)N1CCN(c2cnc3cc(C(F)(F)F)cc(NCc4cccc([N+](=O)[O-])c4)c3c2)CC1,pIC50,[2],7.37
O=[N+]([O-])c1cccc(CNc2cc(C(F)(F)F)cc3ncc(N4CCOCC4)cc23)c1,pIC50,[3],≤ 4.30
same,pIC50,[5],5.38
same,inhibition,[16],Dose-dependent effect
same,pIC50,[2],9.14
same,inhibition,[21],Dose-dependent effect
same,pIC50,[9],≤ 4.30
same,pIC50,[10],5.40
CN1CCN(c2cnc3cccc(NS(=O)(=O)c4cccc([N+](=O)[O-])c4)c3c2)CC1,pIC50,[2],5.46
CC(=O)N1CCN(c2cnc3cccc(NC(=O)Nc4cccc([N+](=O)[O-])c4)c3c2)CC1,pIC50,[2],4.65
CN1CCN(c2cnc3cc(C(F)(F)F)cc(NCc4cccc(F)c4)c3c2)CC1,pIC50,[2],6.35
CN1CCN(c2cnc3cccc(NC(=S)Nc4cccc([N+](=O)[O-])c4)c3c2)CC1,inhibition,[1],12.4%
CN1CCN(c2cnc3cccc(OC(=O)c4cccn(-c5ccc(F)cc5)c4=O)c3c2)CC1,inhibition,[1],12.6%
CCN1CCN(c2cnc3cc(C(F)(F)F)cc(NCc4cccc([N+](=O)[O-])c4)c3c2)CC1,pIC50,[3],4.88
same,pIC50,[5],6.43
same,inhibition,[16],Dose-dependent effect
same,pIC50,[2],9.00
same,inhibition,[21],Dose-dependent effect
same,pIC50,[9],5.00
same,pIC50,[10],5.59
CN1CCN(c2cnc3cccc(NCc4cccc([N+](=O)[O-])c4)c3c2)CC1,pIC50,[2],6.78
CN1CCN(c2cnc3cccc(OCc4cccc([N+](=O)[O-])c4)c3c2)CC1,pIC50,[2],6.85
O=[N+]([O-])c1cccc(CNc2cc(C(F)(F)F)cc3ncc(N4CCN(S(=O)(=O)C5CC5)CC4)cc23)c1,pIC50,[3],≤ 4.30
same,pIC50,[5],6.30
same,inhibition,[16],Dose-dependent effect
same,pIC50,[2],9.08
same,inhibition,[21],Dose-dependent effect
same,pIC50,[9],≤ 4.30
same,pIC50,[10],5.85
